Test [1] addresses T1, Retinoic acid receptor RXR-alpha (Homo sapiens) (UniProt P19793).
T1 sequence (whole entry): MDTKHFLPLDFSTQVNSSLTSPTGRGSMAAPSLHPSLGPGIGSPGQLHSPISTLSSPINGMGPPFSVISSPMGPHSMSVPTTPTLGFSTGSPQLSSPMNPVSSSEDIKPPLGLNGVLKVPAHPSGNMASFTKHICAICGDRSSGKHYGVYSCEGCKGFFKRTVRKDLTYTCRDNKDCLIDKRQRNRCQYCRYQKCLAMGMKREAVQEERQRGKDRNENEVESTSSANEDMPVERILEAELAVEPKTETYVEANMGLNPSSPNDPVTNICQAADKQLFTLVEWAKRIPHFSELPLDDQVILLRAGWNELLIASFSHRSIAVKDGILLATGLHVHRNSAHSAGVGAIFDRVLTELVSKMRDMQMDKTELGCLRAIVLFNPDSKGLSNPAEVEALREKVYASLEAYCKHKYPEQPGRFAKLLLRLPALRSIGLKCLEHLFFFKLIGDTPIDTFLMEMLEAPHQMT
Description: Antagonist activity against Myc-tagged RXRalpha ligand binding domain (unknown origin) expressed in human MCF7 cells assessed as inhibition of 9-cis-RA-induced receptor transactivation at 10 uM after 18 hrs by luciferase reporter gene based mammalian one-hybrid assay. Format: cell-based. In a few lines:
(§1)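 MCF-7 cells co-transfected with pG5-Luc reporter and pBind-RXRα-LBD. […] Read-out was dual-luciferase, with firefly normalized to Renilla for transfection efficiency. Single-concentration tests used 10 μM. Mean ± SD.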
(In general: In a reporter assay the amount or activity of a reporter protein is the signal.)

Test [2] concerns the target T1, Retinoic acid receptor RXR-alpha (Homo sapiens). Description: Antagonist activity against Myc-tagged RXRalpha ligand binding domain (unknown origin) expressed in human MCF7 cells assessed as inhibition of 9-cis-RA-induced receptor transactivation after 18 hrs by luciferase reporter gene based mammalian one-hybrid assay. Format: cell-based. In a few lines: as §1
In test [3] the test system is T2, Retinoic acid receptor RXR-alpha (Homo sapiens), P19793 [V298S].
T2 sequence (whole entry): T1 sequence (whole entry) with V298S
Description: Antagonist activity against RXRalpha V298S mutant (unknown origin) expressed in human HEK293T cells assessed as inhibition of 9-cis-RA-induced receptor transactivation at 1 uM after 18 hrs by luciferase reporter gene based mammalian one-hybrid assay. It counts as cell-based. Particulars: HEK-293T. In a few lines: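 The pG5-Luc reporter was cotransfected with pBind-RXRα/V298S (Gal4-fusion construct) into HEK-293T cells. Cells were then exposed to the indicated compounds for 18 h, and luciferase reporter activity was measured.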

For test [4], the system named is T3, Retinoic acid receptor RXR-alpha (Homo sapiens), P19793 [F313A].
T3 sequence (whole entry): T1 sequence (whole entry) with F313A
The settings on record: HEK-293T, 1 uM.

For test [5], the system named is T4, Retinoic acid receptor RXR-alpha (Homo sapiens), P19793 [C432W].
T4 sequence (whole entry): T1 sequence (whole entry) with C432W
Particulars: HEK-293T, 1 uM.

Test [6] has as its system T5, Retinoic acid receptor RXR-alpha (Homo sapiens), P19793 [A272W].
T5 sequence (whole entry): T1 sequence (whole entry) with A272W
Particulars: HEK-293T, 1 uM.

Numbering of substitutions follows the chain as printed. Active and inactive are the calls of the source. The calls are words filed in the database; no cut-off is given here.

As to `CCC(Sc1nc2ccccc2s1)C(=O)N/N=C/c1c(O)ccc2ccccc12` (configuration not stated), the inhibition result in test [1] is “Active”. Also, the inhibition entry in test [2] is “Dose-dependent effect”.
In the case of `CCCCCOc1cc2c(cc1-c1cc(/C=C/C(=O)O)ccc1O)C(C)(C)CCC2(C)C`, the inhibition entry in test [3] is “Active”.
As for `CCCOc1cc2c(cc1C(=C1CC1)c1ccc(C(=O)O)cc1)C(C)(C)CCC2(C)C`, the inhibition result in test [3] and in test [4] was “Active” in each case. The inhibition result in test [5] and in test [6] was “inactive” throughout.

These data come from ChEMBL document CHEMBL3352174, “Identification of a New RXRα Antagonist Targeting the Coregulator-Binding Site” (ACS Med Chem Lett, 2014).
